How the values were obtained:
SK-OV-3 = assay: Growth inhibition of human SKOV3 cells assessed as cell growth at 10^-5 M after 48 hrs by sulforhodamine B assay relative to control; assay type: functional; conditions: SK-OV-3, 48 h, read-out: Activity
How it was run: (§1)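 NCI-60 single-dose screen at 10^-5 M. Cells grown in RPMI 1640 with 5% FBS and 2 mM L-glutamine, plated at 5,000–40,000 cells/well according to doubling time, and preincubated 24 h at 37°C, 5% CO2. Compound dissolved in DMSO and added. Exposure 48 h. Adherent cells fixed with cold TCA (10% final), suspension cells with 16% final TCA. Read-out is 0.4% SRB staining, dye solubilised in 10 mM Tris, absorbance at 515 nm. Percent growth is calculated against the time-zero plate and untreated control.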

OVCAR-8 = assay: Growth inhibition of human OVCAR8 cells assessed as cell growth at 10^-5 M after 48 hrs by sulforhodamine B assay relative to control; assay type: functional; conditions: OVCAR-8, 48 h, read-out: Activity; how it was run: as §1
OVCAR-5 = assay: Growth inhibition of human OVCAR5 cells assessed as cell growth at 10^-5 M after 48 hrs by sulforhodamine B assay relative to control; assay type: functional; conditions: OVCAR-5, 48 h, read-out: Activity; how it was run: as §1
OVCAR-3 = assay: Growth inhibition of human OVCAR3 cells assessed as cell growth at 10^-5 M after 48 hrs by sulforhodamine B assay relative to control; assay type: functional; conditions: OVCAR-3, 48 h, read-out: Activity; how it was run: as §1
IGROV-1 = assay: Growth inhibition of human IGROV1 cells assessed as cell growth at 10^-5 M after 48 hrs by sulforhodamine B assay relative to control; assay type: functional; conditions: IGROV-1, 48 h, read-out: Activity; how it was run: as §1
UACC-257 = assay: Growth inhibition of human UACC257 cells assessed as cell growth at 10^-5 M after 48 hrs by sulforhodamine B assay relative to control; assay type: functional; conditions: UACC-257, 48 h, read-out: Activity
How it was run: (§2)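 NCI-60 single-dose screen, 10^-5 M final. Cells grown in RPMI 1640 with 5% FBS and 2 mM L-glutamine, seeded at 5,000–40,000 cells/well by doubling time. Preincubated 24 h at 37°C, 5% CO2. Compound in DMSO, diluted in medium with gentamicin, then 48 h exposure. Fixed with cold TCA, SRB stained, A515 read. Percent growth vs untreated control, time-zero plate corrected.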

SK-MEL-28 = assay: Growth inhibition of human SK-MEL-28 cells assessed as cell growth at 10^-5 M after 48 hrs by sulforhodamine B assay relative to control; assay type: functional; conditions: SK-MEL-28, 48 h, read-out: Activity; how it was run: as §1
SK-MEL-2 = assay: Growth inhibition of human SK-MEL-2 cells assessed as cell growth at 10^-5 M after 48 hrs by sulforhodamine B assay relative to control; assay type: functional; conditions: SK-MEL-2, 48 h, read-out: Activity; how it was run: as §1
LOX IMVI = assay: Growth inhibition of human LOXIMVI cells assessed as cell growth at 10^-5 M after 48 hrs by sulforhodamine B assay relative to control; assay type: functional; conditions: read-out: Activity; how it was run: as §1
SF-295 = assay: Growth inhibition of human SF295 cells assessed as cell growth at 10^-5 M after 48 hrs by sulforhodamine B assay relative to control; assay type: functional; conditions: SF-295, 48 h, read-out: Activity; how it was run: as §1
SF-268 = assay: Growth inhibition of human SF268 cells assessed as cell growth at 10^-5 M after 48 hrs by sulforhodamine B assay relative to control; assay type: functional; conditions: SF-268, 48 h, read-out: Activity; how it was run: as §1
KM12 = assay: Growth inhibition of human KM12 cells assessed as cell growth at 10^-5 M after 48 hrs by sulforhodamine B assay relative to control; assay type: functional; conditions: KM12, 48 h, read-out: Activity; how it was run: as §1
HT-29 = assay: Growth inhibition of human HT-29 cells assessed as cell growth at 10^-5 M after 48 hrs by sulforhodamine B assay relative to control; assay type: functional; conditions: HT-29, 48 h, read-out: Activity; how it was run: as §1
[1] = Growth inhibition of human HCC2998 cells assessed as cell growth at 10^-5 M after 48 hrs by sulforhodamine B assay relative to control; assay type: functional; conditions: HCC 2998, 48 h, read-out: Activity; how it was run: as §1
NCI-H23 = assay: Growth inhibition of human NCI-H23 cells assessed as cell growth at 10^-5 M after 48 hrs by sulforhodamine B assay relative to control; assay type: functional; conditions: NCI-H23, 48 h, read-out: Activity; how it was run: as §1
A549 = assay: Growth inhibition of human A549 cells assessed as cell growth at 10^-5 M after 48 hrs by sulforhodamine B assay relative to control; assay type: functional; conditions: A549, 48 h, read-out: Activity; how it was run: as §1
HL-60(TB) = assay: Growth inhibition of human HL-60(TB) cells assessed as cell growth at 10^-5 M after 48 hrs by sulforhodamine B assay relative to control; assay type: functional; conditions: HL-60, 48 h, read-out: Activity
How it was run: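 NCI-60 one-dose screen at 10^-5 M. Cells were grown in RPMI 1640 with 5% FBS and 2 mM L-glutamine and plated at 5,000–40,000 cells/well. They were preincubated 24 h at 37°C under 5% CO2, then exposed for 48 h. Suspension cells were fixed with 80% TCA (16% final) and stained with 0.4% SRB, read at 515 nm. Percent growth is versus untreated control, corrected for time-zero.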

Thymidylate synthase = Thymidylate synthase (Homo sapiens, UniProt P04818); assay: Inhibition of human thymidylate synthase
Chain of Thymidylate synthase (P04818 whole entry): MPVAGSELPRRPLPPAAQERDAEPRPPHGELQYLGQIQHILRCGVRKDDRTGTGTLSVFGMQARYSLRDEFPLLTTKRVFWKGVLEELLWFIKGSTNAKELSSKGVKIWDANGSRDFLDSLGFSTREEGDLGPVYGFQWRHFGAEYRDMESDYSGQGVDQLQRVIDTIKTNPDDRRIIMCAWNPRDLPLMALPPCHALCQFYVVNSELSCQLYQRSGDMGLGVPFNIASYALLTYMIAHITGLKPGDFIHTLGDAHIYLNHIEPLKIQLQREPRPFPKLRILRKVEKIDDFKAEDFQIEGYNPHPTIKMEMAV

[2] = molecular target: Proto-oncogene tyrosine-protein kinase Src (Homo sapiens, UniProt P12931); assay: Inhibition of human SRC
Chain of Proto-oncogene tyrosine-protein kinase Src (P12931 2-536 limits assumed): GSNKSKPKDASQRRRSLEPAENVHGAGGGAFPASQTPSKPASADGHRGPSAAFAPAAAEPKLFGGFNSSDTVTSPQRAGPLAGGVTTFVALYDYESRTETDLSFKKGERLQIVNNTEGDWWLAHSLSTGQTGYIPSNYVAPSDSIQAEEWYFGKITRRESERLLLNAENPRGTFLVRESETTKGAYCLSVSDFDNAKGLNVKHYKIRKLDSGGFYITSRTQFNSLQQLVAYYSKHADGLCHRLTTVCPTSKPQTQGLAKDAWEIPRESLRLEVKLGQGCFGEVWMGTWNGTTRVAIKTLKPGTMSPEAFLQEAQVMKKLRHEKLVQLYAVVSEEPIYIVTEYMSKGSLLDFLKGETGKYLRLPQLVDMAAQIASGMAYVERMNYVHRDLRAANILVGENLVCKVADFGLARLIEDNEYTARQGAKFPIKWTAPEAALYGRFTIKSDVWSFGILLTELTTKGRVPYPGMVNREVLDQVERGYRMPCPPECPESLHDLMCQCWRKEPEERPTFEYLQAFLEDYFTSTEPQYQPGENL

MDA-MB-468 = assay: Growth inhibition of human MDA-MB-468 cells assessed as cell growth at 10^-5 M after 48 hrs by sulforhodamine B assay relative to control; assay type: functional; conditions: MDA-MB-468, 48 h, read-out: Activity; how it was run: as §1
T47D = assay: Growth inhibition of human T47D cells assessed as cell growth at 10^-5 M after 48 hrs by sulforhodamine B assay relative to control; assay type: functional; conditions: read-out: Activity; how it was run: as §2
PC-3 = assay: Growth inhibition of human PC3 cells assessed as cell growth at 10^-5 M after 48 hrs by sulforhodamine B assay relative to control; assay type: functional; conditions: PC-3, 48 h, read-out: Activity; how it was run: as §1
UO-31 = assay: Growth inhibition of human UO31 cells assessed as cell growth at 10^-5 M after 48 hrs by sulforhodamine B assay relative to control; assay type: functional; conditions: UO-31, 48 h, read-out: Activity; how it was run: as §2
TK-10 = assay: Growth inhibition of human TK10 cells assessed as cell growth at 10^-5 M after 48 hrs by sulforhodamine B assay relative to control; assay type: functional; conditions: TK-10, 48 h, read-out: Activity; how it was run: as §2

Compound | growth at 10 µM (SK-OV-3) [%] | growth at 10 µM (OVCAR-8) [%] | growth at 10 µM (OVCAR-5) [%] | growth at 10 µM (OVCAR-3) [%] | growth at 10 µM (IGROV-1) [%] | growth at 10 µM (UACC-257) [%] | growth at 10 µM (SK-MEL-28) [%] | growth at 10 µM (SK-MEL-2) [%] | growth at 10 µM (LOX IMVI) [%] | growth at 10 µM (SF-295) [%] | growth at 10 µM (SF-268) [%] | growth at 10 µM (KM12) [%] | growth at 10 µM (HT-29) [%] | growth at 10 µM [1] [%] | growth at 10 µM (NCI-H23) [%] | growth at 10 µM (A549) [%] | growth at 10 µM (HL-60(TB)) [%] | Ki (Thymidylate synthase) [µM] | Ki [2] [µM] | growth at 10 µM (MDA-MB-468) [%] | also measured
N=c1scc(-c2ccccc2)n1CC(=O)N1CCN(c2ccccc2)CC1 | 94.5 | 94.7 | 94.1 | 109 | 98.9 | 108 | 98.8 | 104 | 90.7 | 72.4 | 101 | 104 | 106 | 100 | 91.7 | 90.3 | 99 | 1.36 | 14.1 | 107 | growth at 10 µM (T47D): 91.2%; growth at 10 µM (PC-3): 72.3%; growth at 10 µM (UO-31): 58%; growth at 10 µM (TK-10): 127%
Cc1ccc(-c2csc(=N)n2CC(=O)N2CCN(C)CC2)cc1 | 111 | 99.5 | 116 | 108 | 111 | 102 | 97.5 | 108 | 89.1 | 83.4 | 96.7 | 104 | 110 | 103 | 93.3 | 86.8 | 109 | 19.3 | 4.73 | 98.6 | growth at 10 µM (T47D): 81.6%; growth at 10 µM (PC-3): 68.4%; growth at 10 µM (UO-31): 83.1%; growth at 10 µM (TK-10): 129%
Cc1ccc(-c2csc(=N)n2CC(=O)N2CCOCC2)cc1 | 114 | 108 | 102 | 108 | 112 | 103 | 108 | 111 | 92.8 | 83.6 | 101 | 110 | 109 | 98.9 | 97.3 | 94.1 | 93.2 | 4.06 | 13.3 | 106 | growth at 10 µM (T47D): 97.4%; growth at 10 µM (PC-3): 78.9%; growth at 10 µM (UO-31): 95.3%; growth at 10 µM (TK-10): 126%
CN1CCN(C(=O)Cn2c(-c3ccccc3)csc2=N)CC1 | 89.2 | 92.9 | 110 | 95.4 | 93.2 | 106 | 100 | 118 | 87.3 | 65.9 | 96.2 | 102 | 83.8 | 101 | 90 | 92 | 100 | 1.14 | 7.91 | 97.6 | growth at 10 µM (T47D): 78%; growth at 10 µM (PC-3): 82.1%; growth at 10 µM (UO-31): 78.8%; growth at 10 µM (TK-10): 140%

Source: ChEMBL document CHEMBL2434944, “Novel acetamidothiazole derivatives: synthesis and in vitro anticancer evaluation” (Eur J Med Chem, 2013)
